# Laboratory results published in ChEMBL document CHEMBL4616681, “Discovery of 3-Pyridyl Isoindolin-1-one Derivatives as Potent, Selective, and Orally Active Aldosterone Synthase (CYP11B2) Inhibitors” (J Med Chem, 2020).
# Columns and labels:
# [1] = molecular target: T1, Cytochrome P450 11B2, mitochondrial (Homo sapiens, UniProt P19099); assay: Inhibition of human CYP11B2 expressed in human renal leiomyoblastoma cells harboring FDXR/FDX using 1-deoxycorticosterone as substrate by HTRF assay; type: cell-based
# T1 sequence (P19099 whole entry): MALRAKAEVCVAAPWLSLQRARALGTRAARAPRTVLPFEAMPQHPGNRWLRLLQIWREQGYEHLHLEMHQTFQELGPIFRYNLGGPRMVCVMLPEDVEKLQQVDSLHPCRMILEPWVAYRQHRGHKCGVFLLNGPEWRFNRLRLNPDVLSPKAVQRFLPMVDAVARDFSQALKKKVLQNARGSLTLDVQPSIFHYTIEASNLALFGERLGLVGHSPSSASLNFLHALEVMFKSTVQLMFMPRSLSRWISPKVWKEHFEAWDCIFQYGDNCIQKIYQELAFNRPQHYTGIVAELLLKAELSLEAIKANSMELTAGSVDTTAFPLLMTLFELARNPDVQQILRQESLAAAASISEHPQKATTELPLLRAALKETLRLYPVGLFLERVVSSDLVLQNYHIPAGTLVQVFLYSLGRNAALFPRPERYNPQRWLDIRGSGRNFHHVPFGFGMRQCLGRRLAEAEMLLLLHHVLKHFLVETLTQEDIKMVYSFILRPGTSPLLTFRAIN
# Method in brief: (§1)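 Cells with endogenous FDXR/FDX and no detectable CYP11B activity, stably transfected (CMV promoter, neomycin selection, G-418 400 µg/mL) with CYP11B1 or CYP11B2 of the named species. Assayed in DMEM/F12 with 2.5% charcoal-treated FCS. Substrate 1 µM 11-deoxycorticosterone (B2) or 11-deoxycortisol (B1), 16 hr. Aldosterone or cortisol in supernatant measured by HTRF. IC50 from 4-parameter MMF fit; selectivity factor is the B1/B2 IC50 ratio.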
# [2] = Selectivity ratio of IC50 for human CYP11B1 expressed in human renal leiomyoblastoma cells harboring FDXR/FDX to IC50 for human CYP11B2 expressed in human renal leiomyoblastoma cells harboring FDXR/FDX; type: cell-based; method in brief: as §1
# [3] = Inhibition of cynomolgus monkey CYP11B2 expressed in human G401 cells using 1-deoxycorticosterone as substrate by HTRF assay; type: cell-based, Macaca fascicularis; details: g-401; method in brief: as §1
# [4] = Selectivity ratio of IC50 for cynomolgus monkey CYP11B1 expressed in human G401 cells to IC50 for cynomolgus monkey CYP11B2 expressed in human G401 cells; type: cell-based; method in brief: as §1
# [5] = molecular target: T2, Cytochrome P450 11B1, mitochondrial (Homo sapiens, UniProt P15538); assay: Inhibition of human CYP11B1 expressed in human renal leiomyoblastoma cells harboring FDXR/FDX using 1-deoxycortisol as substrate by HTRF assay; type: ADME, cell-based; method in brief: as §1
# T2 sequence (P15538 whole entry): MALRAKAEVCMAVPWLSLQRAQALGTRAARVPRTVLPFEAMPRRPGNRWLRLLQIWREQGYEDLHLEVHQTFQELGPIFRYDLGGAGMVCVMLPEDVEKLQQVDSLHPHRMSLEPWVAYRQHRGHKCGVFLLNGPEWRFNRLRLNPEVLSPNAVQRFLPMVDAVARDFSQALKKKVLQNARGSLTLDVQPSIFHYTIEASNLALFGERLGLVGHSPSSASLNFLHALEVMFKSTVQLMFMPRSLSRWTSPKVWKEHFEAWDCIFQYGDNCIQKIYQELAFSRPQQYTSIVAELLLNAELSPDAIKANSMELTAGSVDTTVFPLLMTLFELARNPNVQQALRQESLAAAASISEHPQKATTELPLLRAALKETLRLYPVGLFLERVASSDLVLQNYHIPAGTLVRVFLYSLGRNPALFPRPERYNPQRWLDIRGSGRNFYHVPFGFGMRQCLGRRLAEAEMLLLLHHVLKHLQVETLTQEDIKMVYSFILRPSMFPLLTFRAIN
# [6] = Intrinsic clearance in human liver microsomes preincubated for 10 mins followed by NADPH regenerating system addition and measured up to 30 mins by LC/MS-MS analysis; type: ADME, Microsome; details: read-out: CLH
# Method in brief: (§2)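 Liver microsomes at 0.5 mg protein/mL in 100 mM potassium phosphate, pH 7.4. Compound preincubated 10 min at 37 °C. Intrinsic clearance scaled using the well-stirred liver model.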
# [7] = Intrinsic clearance in mouse liver microsomes preincubated for 10 mins followed by NADPH regenerating system addition and measured up to 30 mins by LC/MS-MS analysis; type: ADME, Microsome; method in brief: as §2
# [8] = Octanol-water distribution coefficient, log D of the compound by carrier-mediated distribution system; type: physicochemical
# [9] = Permeability of the compound measured at 18 hrs by PAMPA; type: ADME; details: read-out: permeability
# Method in brief: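 PAMPA sandwich format. Donor: compound diluted to 150 μM (DMSO <2%) in 0.05 M MOPSO pH 6.5 with 0.5% glycocholic acid. Acceptor: 0.05 M MOPSO pH 6.5. Membrane of 10% egg lecithin with 0.5% cholesterol in dodecane. Donor measured at start; acceptor and donor measured at ~18 hr.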
# [10] = Solubility of the compound in phosphate buffer at pH 6.5 shaken for 2 hrs followed by overnight incubation; type: physicochemical
# Method in brief: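 Lyophilisation solubility assay run in duplicate from 10 mM DMSO stock. DMSO evaporated and residue redissolved in 0.05 M phosphate, pH 6.5. Stirred 1 hr, shaken 2 hr, left overnight, then filtered. Filtrate and a 1/10 dilution analysed by HPLC-UV against a four-point calibration.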
# [11] = Intrinsic clearance in rat liver microsomes preincubated for 10 mins followed by NADPH regenerating system addition and measured up to 30 mins by LC/MS-MS analysis; type: ADME, Microsome; method in brief: as §2
# [12] = Plasma clearance in Wister-Han rat at 1 mg/kg, iv administered as single dose by LC/MS-MS analysis; type: ADME, organism-based; details: Wistar-Han
# Method in brief: (§3)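 Male Wistar-Han rats, single dose. IV 1 mg/kg, compound at 0.5 mg/mL in NMP:saline 30/70 (v/v). Oral 3 mg/kg, 0.25 mg/mL in 2% Klucel with 0.1% Polysorbate 80. Three rats per time point. Heparinized blood taken at eight (iv) or seven (po) time points, plasma stored at -20 °C. Plasma levels by LC/MS-MS. Non-compartmental analysis.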
# [13] = AUC (0 to infinity) in Wister-Han rat at 3 mg/kg, po administered as single dose by LC/MS-MS analysis; type: ADME, organism-based; design: dose 3 mg/kg, route oral, time infinity; details: Wistar-Han, in vivo; method in brief: as §3
# [14] = Oral bioavailability in Wister-Han rat at 3 mg/kg administered as single dose by LC/MS-MS analysis; type: ADME, organism-based; details: Wistar-Han, in vivo; method in brief: as §3
SMILES,IC50 [1],IC50 [3],IC50 [5],predicted hepatic clearance [6],predicted hepatic clearance (CLH) [7],logD [8],Papp at 18 h [9],solubility at 2 h [10],predicted hepatic clearance (CLH) [11],clearance [12],AUC(0-inf) [13],bioavailability [14],Ratio IC50 [2],Ratio IC50 [4]
O=C1c2ccc(Cl)cc2CN1c1cccnc1,179 nM,,10.7 µM,12.8 mL/min/kg,76.5 mL/min/kg,2.52,,,,,,,60,
CC1(C)c2cc(Cl)ccc2C(=O)N1c1cncc(CNS(C)(=O)=O)c1,33 nM,10 nM,,,,,,,,,,,49,179
CC(=O)N1CC2(C1)CN(c1cncc(N3C(=O)c4ccc(Cl)cc4C3(C)C)c1)C2,23 nM,,,,,,,,3.71 mL/min/kg,,,,640,
CC(=O)N[C@@H]1CCCc2c1cncc2N1C(=O)c2ccc(Cl)cc2[C@H]1C,130 nM,,5.14 µM,< 3.5 mL/min/kg,43.5 mL/min/kg,,,,,,,,40,
CC(=O)N[C@@H]1CCCc2c1cncc2N1CCc2cc(Cl)ccc2C1=O,54 nM,,3.92 µM,4.3 mL/min/kg,,,,,< 20.2 mL/min/kg,,,,73,
CCS(=O)(=O)N1CC2(CN(c3cncc(N4C(=O)c5ccc(Cl)cc5C4(C)C)c3)C2)C1,16 nM,1 nM,,,,,,,0.87 mL/min/kg,,,,855,19700
CS(=O)(=O)N[C@@H]1CCCc2c1cncc2N1Cc2cc(Cl)ccc2C1=O,998 nM,,9.35 µM,< 3.5 mL/min/kg,< 20.2 mL/min/kg,,,,,,,,9,
CS(=O)(=O)N[C@@H]1CCCc2c1cncc2N1CCc2cc(Cl)ccc2C1=O,76 nM,,5.15 µM,< 3.5 mL/min/kg,,,,,< 20.2 mL/min/kg,,,,68,
CCC(=O)N[C@@H]1CCCc2c1cncc2N1CCc2cc(Cl)ccc2C1=O,119 nM,,3.33 µM,< 3.5 mL/min/kg,,,,,< 20.2 mL/min/kg,,,,,
CC(=O)NCc1cncc(N2C(=O)c3ccc(Cl)cc3C2(C)C)c1,59 nM,14 nM,,,,,,,,,,,47,333
CC[C@H]1c2cc(Cl)ccc2C(=O)N1c1cncc2c1CCC[C@H]2NC(C)=O,97 nM,,3.63 µM,< 3.5 mL/min/kg,< 20.2 mL/min/kg,,,,,,,,37,
CC(=O)N[C@@H]1CCCc2c1cncc2N1Cc2cc(Cl)ccc2C1=O,44 nM,,2.33 µM,< 3.5 mL/min/kg,< 20.2 mL/min/kg,,,,,,,,53,
CCS(=O)(=O)N[C@@H]1CCCc2c1cncc2N1Cc2cc(Cl)ccc2C1=O,40 nM,,1.79 µM,< 3.5 mL/min/kg,27 mL/min/kg,,,,,,,,45,

# Now those with a lower IC50 [1], led by results:
IC50 [1],IC50 [3],IC50 [5],predicted hepatic clearance [6],predicted hepatic clearance (CLH) [7],logD [8],Papp at 18 h [9],solubility at 2 h [10],predicted hepatic clearance (CLH) [11],clearance [12],AUC(0-inf) [13],bioavailability [14],SMILES,Ratio IC50 [2],Ratio IC50 [4]
5 nM,2 nM,,,,,,,,,,,CC(=O)N1CCC(c2cncc(N3C(=O)c4ccc(Cl)cc4C3(C)C)c2)CC1,77,466
4 nM,2 nM,,,,,,,,,,,CC(=O)N1CCC(Oc2cncc(N3C(=O)c4ccc(Cl)cc4C3(C)C)c2)CC1,61,225
0.5 nM,,,,,,3.45 ×10⁻⁶ cm/s,310 µg/mL,6.4 mL/min/kg,3.8 mL/min/kg,7880 ng·h/mL,60%,Cn1cc(C(=O)N2CC(Oc3cncc(N4C(=O)c5ccc(Cl)cc5C4(C)C)c3)C2)cn1,4160,
5 nM,0.5 nM,,,,,3.32 ×10⁻⁶ cm/s,20 µg/mL,,3.1 mL/min/kg,10800 ng·h/mL,58%,CC1(C)c2cc(Cl)ccc2C(=O)N1c1cncc(OC2CN(C(=O)c3ncccc3Cl)C2)c1,174,1120
11 nM,7 nM,,,,,,,,,,,CC(=O)N1CC[C@@H](Oc2cncc(N3C(=O)c4ccc(Cl)cc4C3(C)C)c2)C1,113,643
9 nM,,,,,,,,,,,,Cc1cccnc1C(=O)NCc1cncc(N2C(=O)c3ccc(Cl)cc3C2(C)C)c1,89,191
4 nM,0.9 nM,,,,,5.4 ×10⁻⁶ cm/s,290 µg/mL,10.4 mL/min/kg,15.8 mL/min/kg,1020 ng·h/mL,40%,Cc1ccncc1C(=O)N1CC(Oc2cncc(N3C(=O)c4ccc(Cl)cc4C3(C)C)c2)C1,553,1770
3 nM,0.4 nM,,,,,4.01 ×10⁻⁶ cm/s,39 µg/mL,35.1 mL/min/kg,29.7 mL/min/kg,1460 ng·h/mL,87%,CCS(=O)(=O)N1CCC(c2cncc(N3C(=O)c4ccc(Cl)cc4C3(C)C)c2)CC1,106,430
9 nM,3 nM,,,,,,,17.7 mL/min/kg,,,,CC(=O)N1CCN(c2cncc(N3C(=O)c4ccc(Cl)cc4C3(C)C)c2)CC1,80,236
7 nM,,0.334 µM,< 3.5 mL/min/kg,< 20.2 mL/min/kg,,,,,,,,CC[C@@H]1c2cc(Cl)ccc2C(=O)N1c1cncc2c1CCC[C@H]2NC(C)=O,48,
7 nM,5 nM,,,,,,,,,,,CC(=O)N1CC[C@H](Oc2cncc(N3C(=O)c4ccc(Cl)cc4C3(C)C)c2)C1,81,193
8 nM,4 nM,,,,,,,,,,,C[C@@H](NS(C)(=O)=O)c1cncc(N2C(=O)c3ccc(Cl)cc3C2(C)C)c1,71,93
6 nM,,0.414 µM,< 3.5 mL/min/kg,< 20.2 mL/min/kg,,,,,,,,CCC(=O)N[C@@H]1CCCc2c1cncc2N1C(=O)c2ccc(Cl)cc2[C@@H]1C,69,
2 nM,0.2 nM,,,,,6.03 ×10⁻⁶ cm/s,91 µg/mL,16.8 mL/min/kg,16.6 mL/min/kg,1640 ng·h/mL,54%,CC1(C)c2cc(Cl)ccc2C(=O)N1c1cncc(N2CCN(S(C)(=O)=O)CC2)c1,146,170
